Assay outcomes deposited in PubChem BioAssay by several laboratories.
Hits are enriched below; roughly 1.6% of the tested compounds scored in any of these assays.
SUMO1-SIM PPI: modulators of SUMO1 protein-protein interactions, primary screen, biochemical, uHTS. 0.33% of 360,000 active. inhibition, % at 20 µM. Small ubiquitin-related modifier 1 (Homo sapiens), P63165. SUMO1 binding to a labelled peptide, TR-FRET, 1 h; in the data active = inhibition above about 37%
STEP inh: STEP phosphatase inhibitors, primary screen, biochemical, fluorescence intensity, uHTS | 0.25% of 360,000 active | recombinant STEP, OMFP fluorogenic substrate | AID 588621, 2011 | inhibition, % at 20 µM;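 active = inhibition at 20 µM, scaled per plate between control wells, above about 37%, limit read from the data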;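 also: 0% = DMSO with enzyme and substrate and 100% = substrate only without enzyme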
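Test system: STEP tyrosine phosphatase / Reagent: OMFP at 25 µM / Doses: 20 µM, 1% DMSO / Read-out: percent inhibition scaled to no-enzyme and uninhibited-enzyme controls, plate-pattern corrected / Detection: FITC-channel fluorescence of OMFP product / Medium: Bis-Tris buffer pH 6.0, 2.5 mM DTT, 0.005% Tween 20 / Schedule: 20 min at room temperature, dark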
F508del corr: F508del CFTR correction, initial screen, CFBE line, single point | activity (quench increase), % at 7.58 µM | AID 720511, 2013 | 0.36% of 350,000 active | CFBE cells, YFP halide quenching; stimulated with forskolin plus potentiator P3; % fluorescence drop versus neutral controls;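 active = mean added fluorescence quench of at least 8% versus neutral control, with both replicates also reaching 8%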;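 also: cells transiently co-express mutant CFTR-F508del with the halide-sensitive YFP; corrector assay measuring rescue of mutant channel to the surface after 24 h compound exposure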
LMPTP inh: LMPTP phosphatase inhibitors, primary screen, biochemical, fluorescence intensity, uHTS. Low molecular weight phosphotyrosine protein phosphatase (Homo sapiens), P24666. recombinant LMPTP-A, OMFP fluorogenic substrate. inhibition, % at 20 µM. 0.22% of 360,000 active. AID 651560, 2012;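 active = compounds that cut the enzyme signal by at least half of the control window in the single-dose screen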;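 also: plate controls were DMSO wells with enzyme plus substrate for no effect and substrate without enzyme for full effect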
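Test system: LMPTP-A phosphatase enzyme; input: 0.625 nM LMPTP-A final; reagent: OMFP substrate, 400 µM final; compound dosing: 20 µM single dose, 3% DMSO; incubation: 50 min dark incubation at room temperature; measured by: endpoint fluorescence intensity from OMFP dephosphorylation; measure: % inhibition relative to no-enzyme and uninhibited control wells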
DNMT1 inh: human DNMT1 methyltransferase inhibitors, primary screen, biochemical, molecular beacon, fluorescence, HinP1I cleavage, uHTS. DNA (cytosine-5)-methyltransferase 1 (Homo sapiens), P26358. inhibition (reported as % activation of signal), % at 10 µM. 0.83% of 360,000 active; in the data active = inhibition above about 50%
Target sequence (P26358 504-1616 limits assumed): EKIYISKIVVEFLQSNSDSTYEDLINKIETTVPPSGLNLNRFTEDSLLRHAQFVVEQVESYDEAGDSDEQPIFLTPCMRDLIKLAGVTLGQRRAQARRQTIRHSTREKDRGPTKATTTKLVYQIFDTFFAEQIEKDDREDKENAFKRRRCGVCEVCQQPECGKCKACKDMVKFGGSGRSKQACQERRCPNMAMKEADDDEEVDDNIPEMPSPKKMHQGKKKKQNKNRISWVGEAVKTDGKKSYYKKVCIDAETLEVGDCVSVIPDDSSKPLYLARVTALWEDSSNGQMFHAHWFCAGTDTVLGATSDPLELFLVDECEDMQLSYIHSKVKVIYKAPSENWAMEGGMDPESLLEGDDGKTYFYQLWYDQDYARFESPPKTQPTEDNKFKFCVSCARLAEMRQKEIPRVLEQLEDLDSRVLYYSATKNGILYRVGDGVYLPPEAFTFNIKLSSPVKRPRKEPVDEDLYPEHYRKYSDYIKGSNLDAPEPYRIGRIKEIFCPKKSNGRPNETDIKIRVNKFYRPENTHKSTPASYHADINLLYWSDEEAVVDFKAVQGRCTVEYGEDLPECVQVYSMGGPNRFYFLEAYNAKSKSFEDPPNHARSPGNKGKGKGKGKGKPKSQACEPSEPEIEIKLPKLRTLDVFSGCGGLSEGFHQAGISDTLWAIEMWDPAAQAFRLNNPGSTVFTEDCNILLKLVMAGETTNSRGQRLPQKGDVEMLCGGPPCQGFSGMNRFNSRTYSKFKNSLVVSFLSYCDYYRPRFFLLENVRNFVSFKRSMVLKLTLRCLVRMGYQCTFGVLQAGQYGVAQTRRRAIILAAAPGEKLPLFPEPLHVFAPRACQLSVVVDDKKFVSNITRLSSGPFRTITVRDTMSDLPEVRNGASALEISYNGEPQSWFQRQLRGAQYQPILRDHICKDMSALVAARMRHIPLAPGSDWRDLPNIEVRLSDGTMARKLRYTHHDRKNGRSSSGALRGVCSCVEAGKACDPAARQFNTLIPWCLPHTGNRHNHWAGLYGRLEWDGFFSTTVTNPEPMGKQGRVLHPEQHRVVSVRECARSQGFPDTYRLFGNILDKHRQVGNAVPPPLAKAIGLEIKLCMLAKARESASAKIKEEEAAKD
Scp1 inh: Scp-1 phosphatase inhibitors, primary screen, biochemical, colorimetric, uHTS. Carboxy-terminal domain RNA polymerase II polypeptide A small phosphatase 1 (Homo …. Recombinant Scp1, phosphopeptide, malachite green phosphate absorbance. inhibition, % at 20 µM. 0.88% of 340,000 active;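 active = inhibition above about 50% at 20 µM, limit read from the data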;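 also: plate controls were DMSO wells with enzyme for no effect and wells lacking enzyme for full effect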
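Incubation: 45 min enzyme reaction at room temperature / System: truncated SCP-1 phosphatase (76-261aa) / Reagent: Phospho 17-mer peptide substrate / Buffer or medium: Acidic Tris acetate buffer with magnesium and detergent / Signal: absorbance at 630 nm / Doses: one concentration, 20 µM, with 1.0% DMSO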
Scp-1 conf: Scp-1 phosphatase inhibitors, retest, confirmation, biochemical, colorimetric, single concentration; shares compounds with Scp1 inh; recombinant SCP-1 catalytic domain, phosphate release, malachite green absorbance; inhibition, % at 20 µM; 61% of 2,500 active; AID 540281, 2011;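 also: plate controls were DMSO with enzyme for no effect and buffer wells lacking enzyme for full effect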
MG interference: colorimetric readout interference by compounds, confirmation, artefact control for Scp-1 inhibitor project, biochemical, single concentration; 2,500 tested, under 10 active; apparent inhibition (interference), % at 20 µM; Colorimetric interference counterscreen, malachite green absorbance 630 nm; shares compounds with Scp1 inh;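 also: compounds added after enzyme reaction finished so only phosphate colour detection is probed; plate controls were DMSO wells with completed Scp-1 reaction for no effect and substrate wells lacking enzyme for full effect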
Scp-1 Tm shift: Scp-1 binding by thermal shift, confirmation, orthogonal assay for Scp-1 inhibitor project, biophysical, differential scanning fluorimetry; shares compounds with Scp1 inh; Recombinant SCP1, Sypro Orange thermal shift Tm; thermal shift relative to vanadate control, % at 40 µM; 25% of 1,500 active;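 active = substances whose mean melting-temperature shift, as a percentage of the reference inhibitor's shift, reaches about 5.3%, limit read from the data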;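 also: 0% = Tm of DMSO wells and 100% = Tm with sodium orthovanadate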
Starred values were filed as active, the others as inactive; · = not tested or not shown.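 The calls were made as follows, unless noted: active = inhibition of at least 30% at 20 µM; inactive = the rest.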

SMILES | SUMO1-SIM PPI | STEP inh | F508del corr | LMPTP inh | DNMT1 inh | Scp1 inh | Scp-1 conf | MG interference | Scp-1 Tm shift
C=CCn1c(=O)c(C(=O)Nc2ccc(C)cc2)c(O)c2ccccc21 | 1 | 0 | -4 | -1 | 1 | -8 | · | · | ·
Cc1ccc(S(=O)(=O)Nc2ccc3c(c2)C(=O)N([C@@H](C)CO)C[C@@H](C)[C@@H](CN(C)S(=O)(=O)c2cn(C)cn2)O3)cc1 | · | · | 0 | · | · | · | · | · | ·
CN(Cc1ccccc1)C(=O)c1ncn(Cc2ccccc2)c1C(=O)N(C)Cc1ccccc1 | -4 | -2 | 0 | 0 | 1 | 0 | · | · | ·
CC1(c2ccccc2)NC(=O)N(CC(=O)N2CCN(S(=O)(=O)c3ccccc3[N+](=O)[O-])CC2)C1=O (stereo not drawn) | -7 | 3 | -1 | 0 | 2 | 50* | 9 | -12 | ·
CC1CCc2sc(C(=O)NN=C3CCC(c4ccccc4)CC3)cc2C1 (stereo not drawn) | -2 | -1 | 5 | 1 | 6 | -7 | · | · | ·
COCC(=O)Nc1ccc2c(c1)OC[C@H](C)N(Cc1cc(F)ccc1F)C[C@@H](C)[C@@H](OC)CN(C)C2=O | · | · | -1 | · | · | · | · | · | ·
Cc1ccccc1NC(=O)CN1C(=O)NC2(CCCCC2)C1=O | 3 | -2 | · | -2 | 2 | 4 | · | · | ·
Cc1cccc(NC(=O)CSc2nnc(-c3ccco3)c(-c3ccco3)n2)c1 | 11 | 3 | 0 | 11 | 35 | 39 | · | · | ·
C=C(C)C(=O)Nc1cccc(C2=NOC3(C2)C[C@H](C(N)=O)N(C(=O)c2ccccc2C(=O)c2ccccc2)C3)c1 (stereo partly drawn) | 92* | 2 | -2 | -1 | 97* | 84* | 78* | 6 | -1
Cc1ccc(NC(=O)CC2C(=O)NCCN2C(=O)c2ccc(F)cc2)cc1 (stereo not drawn) | 2 | -2 | -3 | -1 | 1 | -4 | -3 | -11 | ·
Cc1ccccc1NC(=O)CSc1n[nH]c(-c2ccccn2)n1 | 5 | -1 | 1 | 0 | 1 | 63* | -20 | -19 | ·
COCCCn1nnnc1SCC(=O)Nc1nc(C)c(C)s1 | 3 | 2 | · | 0 | -3 | 52* | -10 | -11 | ·
CCCCNc1nnc(Cc2ccc(Cl)cc2)c(=O)[nH]1 | 8 | 28 | -2 | 5 | 30 | 97* | 76* | -11 | -2
COc1ccc(OCC(=O)Nc2nnc(S(=O)(=O)N3CCCCCC3)s2)cc1 | 11 | -2 | -1 | -1 | 3 | -12 | · | · | ·
COc1cccc(-c2ccc([C@H]3[C@@H](CO)N4C(=O)CN(C(=O)C5CCC5)C[C@@H]34)cc2)c1 | · | · | -1 | · | · | · | · | · | ·
C[C@@H]1CN([C@H](C)CO)C(=O)c2ccccc2-c2ccccc2CO[C@@H]1CN(C)C(=O)Cc1ccccc1 | · | · | -2 | · | · | · | · | · | ·
Cc1nc(NC(=O)COC(=O)C2CC2C)c(Cl)cc1Cl (stereo not drawn) | 7 | 0 | -6 | 0 | 2 | 51* | -3 | -16 | ·
C[n+]1cnn2c1SCC1(COC1)C2 | -1 | -1 | · | -3 | -1 | 104* | -12 | -15 | ·
O=C(O)c1cc(-c2ccc(/C=C3\NC(=O)N(c4ccccc4)C3=O)o2)ccc1Cl | 9 | 40* | 1 | -1 | 57* | 73* | 55* | -8 | 9.1*
CC(C)CC#Cc1cnc2c(c1)C(=O)N([C@H](C)CO)C[C@@H](C)[C@H](CN(C)Cc1ccc3c(c1)OCO3)O2 | · | · | 4 | · | · | · | · | · | ·
CC(C)C#Cc1ccc2c(c1)O[C@@H](CN(C)C(=O)CC1CC1)[C@@H](C)CN([C@@H](C)CO)S2(=O)=O | · | · | -3 | · | · | · | · | · | ·
C[C@H](CO)N1C[C@H](C)[C@@H](CN(C)S(=O)(=O)c2ccc(F)cc2)Oc2ccc(NC(=O)c3ccncc3)cc2C1=O | -5 | -2 | -2 | -3 | 0 | 59* | 7 | -11 | ·
Cc1nnc(SCC2=C(C(=O)O)N3C(=O)C(NC(=O)COc4ccccc4)C3SC2)s1 (stereo not drawn) | 13 | 2 | 0 | 1 | 9 | 68* | 53* | -21 | 4
O=C(COC(=O)c1cccnc1Cl)NCc1ccco1 | 10 | 0 | 1 | -1 | 1 | 92* | 70* | -10 | -11
C[n+]1ccccc1Nc1cc([N+](=O)[O-])ccc1N | -11 | 0 | -1 | 0 | 0 | 69* | 87* | -16 | 0
SMILES | SUMO1-SIM PPI | STEP inh | F508del corr | LMPTP inh | DNMT1 inh | Scp1 inh | Scp-1 conf | MG interference | Scp-1 Tm shift
Cc1cccc(N2CCN(C(=O)c3ccc(S(=O)(=O)N(C)c4ccccc4)cc3)CC2)c1C | -4 | 0 | 1 | 4 | -5 | 99* | 75* | -17 | -26
COc1ccc2c3c([nH]c2c1)[C@H](CO)N(C(=O)c1cccnc1)CC31CCN(Cc2cccnc2)CC1 | · | · | 0 | · | · | · | · | · | ·
C[C@@H]1CCCCO[C@@H](CN(C)S(C)(=O)=O)[C@H](C)CN([C@@H](C)CO)C(=O)c2cc(NS(C)(=O)=O)ccc2O1 | · | · | 0 | · | · | · | · | · | ·
Cc1cc(NC2CCCCC2)nc2ccccc12 | 2 | -2 | 2 | 4 | 2 | 4 | · | · | ·
COc1cccc(NC(=O)C2CCCN(S(=O)(=O)c3cccc4cccnc34)C2)c1 (stereo not drawn) | -1 | 2 | -2 | -1 | -2 | 86* | 5 | -1 | ·
CCOc1cc(/C=C/c2cccc[n+]2C)ccc1O | -32 | 0 | 1 | -2 | 0 | 72* | -12 | -14 | ·
COC(=O)Cn1c(=NC(=O)c2nc3ccccc3s2)sc2cc(S(N)(=O)=O)ccc21 | 3 | 0 | · | 28 | 14 | 64* | 52* | -15 | 0
O=C(COC(=O)Cc1cccc(C(F)(F)F)c1)NCc1ccco1 | 11 | 8 | -4 | 1 | 92* | 77* | 68* | -8 | 0
C(=C\c1ccccc1)/CN1CCN(Cc2nc(Cc3ccccc3)no2)CC1 | -3 | -2 | 3 | -1 | 10 | 53* | -6 | -4 | ·
